Data: ChEMBL document CHEMBL5029154, “Design, Synthesis, and Biological Evaluation of Organic Nitrite (NO2-) Donors as Potential Anticerebral Ischemia Agents” (J Med Chem, 2021)
Activity calls are given as the source filed them. The rule behind the calls is not given here.

Columns and labels:
Cortical neurone [1] = assay: (§1) Neuroprotective activity against in OGD/R-induced rat cortical neuron cytotoxicity assessed as activation of NO/cGMP/PKG pathway by measuring increase in cGMP level pretreated at 1.8 uM for 24 hrs followed by subjected to OGD for 2 hrs measured after 24 hrs under normoxic condition by ELISA; type: functional, tissue-based
[2] = Lipo-hydro partition coefficient, logP of compound; type: physicochemical; conditions: octanol/water
Rattus norvegicus [3] = assay: (§2) Neuroprotective activity against middle cerebral artery occlusion-induced ischemia-reperfusion injury Sprague-Dawley rat model assessed as increase in CD31 expression in cerebral ischemic penumbra at 95 to 950 microg/kg, iv treated immediately reperfusion measured after 24 hrs by immunofluoresence assay; type: functional, organism-based; conditions: dose 95-950 µg/kg
[4] = Neuroprotective activity against in OGD/R-induced rat cortical neuron apoptosis assessed as early apoptotic cells pretreated at 1.8 uM for 24 hrs followed by subjected to OGD for 2 hrs measured after 24 hrs under normoxic condition by PI/FITC-H staining based flow cytometry (reference value: 58.46%); type: functional, Cortical neurone
[5] = GSH reactivity assessed as reaction rate measured at 4 equiv of GSH upto 24 hrs by HPLC analysis; type: ADME
Rattus norvegicus [6] = assay: Neuroprotective activity against middle cerebral artery occlusion-induced ischemia-reperfusion injury Sprague-Dawley rat model assessed as decrease in neurologic deficit scores at 95 to 9500 microg/kg, iv treated immediately reperfusion measured after 24 hrs; type: functional, organism-based; conditions: dose 95-9500 µg/kg
How it was run: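 Male SD rats (12 weeks, 200–220 g; N = 8/group) underwent MCAO under […] (350 mg/kg) using a nylon intraluminal suture for 2 h, then reperfusion. Compound (95, 950 or 9500 μg/kg) was given iv immediately after reperfusion; where used, PTIO 1 mg/kg iv was given 30 min before. At 24 h, blinded scoring covered Longa neurological deficit, TTC infarct area/whole area, and edema from wet/dry brain weight (105 °C, 24 h).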

Cortical neurone [7] = assay: Induction of Nrf2 protein level in OGD/R-induced rat primary cortical neuron pretreated at 1.8 uM for 24 hrs followed by subjected to OGD for 2 hrs measured after 24 hrs under normoxic condition by Western blot analysis; type: functional, tissue-based
How it was run: (§3)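 Primary rat cortical neurons were pretreated with 1.8 μM compound for 24 h, given 2 h OGD, then 24 h normoxic culture. Nrf2, HO-1 and NQO1 mRNA were measured by RT-qPCR. Cytoplasmic and nuclear protein (30 μg/lane) were blotted for Nrf2, with lamin A and β-actin as references, and quantified by densitometry as the nuclear:cytoplasmic ratio. Three independent experiments, mean ± SD.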

Rattus norvegicus [8] = assay: as §2, with “Ki67+ cells” for “CD31 expression”, “hrs in presence of PTIO” for “hrs”; type: functional, organism-based; conditions: dose 95-950 µg/kg
[9] = Stability of the compound in pH 7.4 saline assessed as half life at 200 uM measured after 24 hrs by HPLC analysis; type: physicochemical; conditions: saline pH 7.4, pH 7.4
Cortical neurone [10] = assay: as §1, with “PKG expression” for “cGMP level”, “Western blot analysis” for “ELISA”; type: functional, tissue-based
[11] = Photostability of the compound under light at 200 uM measured after 24 hrs by HPLC analysis; type: physicochemical
Cortical neurone [12] = assay: Neuroprotective activity against in OGD/R-induced rat cortical neuron cytotoxicity assessed as decrease in cell viability pretreated at 1.8 uM for 24 hrs followed by subjected to OGD for 2 hrs measured after 24 hrs under normoxic condition by MTT assay; type: functional, tissue-based
How it was run: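 Primary rat cortical neurons from enzymatically digested cortex, plated on poly-lysine in DMEM/10% FBS for 4 h. Pretreated 24 h in neuron basal medium with 2% B27, then glucose/FBS-free DMEM at 1% O2. Returned to 10% FBS DMEM under normoxia for 24 h. Viability by MTT; three independent experiments, mean SD.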

Rattus norvegicus [13] = assay: Neuroprotective activity against middle cerebral artery occlusion-induced ischemia-reperfusion injury Sprague-Dawley rat model assessed as decrease in cerebral infarct volume at 950 microg/kg, iv pretreated for 2 hrs followed by reperfusion measured after 24 hrs in presence of PTIO; type: functional, organism-based; conditions: dose 950.0 µg/kg
How it was run: (§4)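 Male SD rats (N = 8/group) were dosed iv at 95, 950 or 9500 μg/kg 2 h before 2 h MCAO (nylon suture, chloral hydrate anesthesia), then reperfused. Where used, PTIO 1 mg/kg iv was given 30 min before compound. At 24 h, blinded assessment covered Longa deficit score, TTC-stained 2 mm sections (infarct area/whole area), and edema by wet/dry weight.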

Rattus norvegicus [14] = assay: Neuroprotective activity against middle cerebral artery occlusion-induced ischemia-reperfusion injury Sprague-Dawley rat model assessed as increase in NQO1 expression in cerebral ischemic penumbra at 950 microg/kg, iv treated immediately reperfusion measured after 24 hrs; type: functional, organism-based; conditions: dose 950.0 µg/kg
How it was run: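 MCAO rat brain paraffin sections (3 μm) were blocked with 10% goat serum and stained by IHC for NQO-1 and HO-1 (1:200) and phospho-Nrf2 (1:100), with DAB detection and rabbit IgG as negative control. Average optical density of positive cells was scored blinded over five fields per sample.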

Rattus norvegicus [15] = assay: In vivo activation of Nrf2 middle cerebral artery occlusion-induced ischemia-reperfusion injury Sprague-Dawley rat model assessed as phosphorylation at 950 microg/kg, iv treated immediately reperfusion measured after 24 hrs; type: functional, organism-based; conditions: dose 950.0 µg/kg
How it was run: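 Paraffin sections (3 μm) from MCAO rats were immunostained with anti-phospho-Nrf2 (1:100) and DAB, then scored blinded by average optical density over five fields per sample.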

Cortical neurone [16] = assay: Neuroprotective activity against in OGD/R-induced Sprague-Dawley rat cortical neuron injury assessed as cell viability pretreated at 1.8 uM for 24 hrs followed by subjected to OGD for 2 hrs measured after 24 hrs under normoxic condition; type: functional, tissue-based
How it was run: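 Cortical neurons were isolated from SD rat cortex by enzymatic digestion, plated on poly-lysine in 10% FBS DMEM, and pretreated 24 h at 1.8 μM in basal medium with 2% B27. OGD was run in glucose/FBS-free DMEM under 1% O₂, followed by 24 h reoxygenation in 10% FBS DMEM. Viability was read by MTT; apoptosis was also assessed. Three independent experiments.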

[17] = Stability of the compound under dark condition at 200 uM measured after 24 hrs by HPLC analysis; type: physicochemical
Rattus norvegicus [18] = assay: as §2, with “AuroraB + cells” for “CD31 expression”, “hrs in presence of PTIO” for “hrs”; type: functional, organism-based; conditions: dose 95-950 µg/kg
Cortical neurone [19] = assay: as §1, with “PKG expression” for “cGMP level”, “condition in presence of NS2028” for “condition”, “Western blot analysis” for “ELISA”; type: functional, tissue-based
Cortical neurone [20] = assay: Effect on Nrf2 mRNA transcript level in OGD/R-induced rat primary cortical neuron pretreated at 1.8 uM for 24 hrs followed by subjected to OGD for 2 hrs measured after 24 hrs under normoxic condition by RT-qPCR analysis; type: functional, tissue-based; how it was run: as §3
Cortical neurone [21] = assay: as §1, with “condition in presence of NS2028” for “condition”; type: functional, tissue-based
Rattus norvegicus [22] = assay: Neuroprotective activity against middle cerebral artery occlusion-induced ischemia-reperfusion injury Sprague-Dawley rat model assessed as decrease in cerebral edema degree at 950 microg/kg, iv pretreated for 2 hrs followed by reperfusion measured after 24 hrs in presence of PTIO; type: functional, organism-based; conditions: dose 950.0 µg/kg; how it was run: as §4

- logP [2]: 0.54
- Activity [5]: 0.0299 h⁻¹
- half-life at 200 µM [9]: 38.5 h
- Stability [11]: Stable
- Stability [17]: Stable
Compound: O=C(/C(=C/c1ccccc1)C[N+](=O)[O-])c1ccccc1
- Activity (Cortical neurone [1]): Active
- Activity (Rattus norvegicus [3]): Active
- Activity [4]: 7.21%
- Activity (Rattus norvegicus [6]): Active
- Activity (Cortical neurone [7]): Active
- Activity (Rattus norvegicus [8]): inactive
- Activity (Cortical neurone [10]): Active
- Activity (Cortical neurone [12]): Active
- Activity (Rattus norvegicus [13]): inactive
- Activity (Rattus norvegicus [14]): Active
- Activity (Rattus norvegicus [15]): Active
- Activity (Cortical neurone [16]): Active
- Activity (Rattus norvegicus [18]): inactive
- Activity (Cortical neurone [19]): inactive
- Activity (Cortical neurone [20]): inactive
- Activity (Cortical neurone [21]): inactive
- Activity (Rattus norvegicus [22]): inactive
